This note sets out measurements from PMC11959935 (Acta Pharmaceutica Sinica. B, 2025).

For one test, the system named is GL261 glioma allograft. In words: PET imaging of orthotopic GL261 glioma allograft mouse models. Type of test: in vivo. In short, it runs like this: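 Mice under isoflurane (1.5%, 0.4 L/min) in a stereotactic frame received mouse GL261 glioma cells (suspension 1 × 10^5 cells/mL) through a drilled hole by Hamilton syringe; controls received PBS. After 10 days, tumours were confirmed by T2-weighted MRI and [18F]FET PET (11.1 MBq), then the radiotracer was given i.v. T/N ratio was lesion SUV over contralateral normal brain.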

The next test concerns epileptic focus. Put plainly: Pilot clinical PET imaging in a patient with temporal lobe epilepsy. Type of test: in vivo, human.

For the compound `N[C@@H](Cc1ccc(OCC[18F])cc1)C(=O)O` [[^18F]FET, ^18F-fluoro-ethyl-tyrosine], the T/N ratio in the test on GL261 glioma allograft is given as 1.17 ± 0.02.
For the compound `CCOC(=O)c1ncn2c1CN(C)C(=O)c1cc([18F])ccc1-2` [[^18F]FMZ], the “SUVmean in epileptic focus” value in the test on epileptic focus is listed as 0.54 ± 0.28.
